Test system: MS2 coat protein
Assay: apparent Kd, MS2 coat protein; higher = weaker binding; RNA-MaP array; FMN 200 µM where present
Summary of the method: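 Binding was read on Illumina sequencing-chip clusters where stalled E. coli RNA polymerase had transcribed each design. A titration of SNAP-549-labelled MS2 coat protein began at 0.7 or 1.5 nM and doubled to 3 µM, once without ligand and once with constant ligand, in 100 mM Tris-HCl pH 7.5, 80 mM KCl, 4 mM MgCl2, BSA, DTT, yeast tRNA and Tween-20. The apparent Kd is the median of filtered per-cluster binding-curve fits, based on green signal normalised to red-channel RNA signal and control-cluster median Fmax.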

[1] = designed as: OFF switch for flavin mononucleotide, no ligand
[2] = ligand present: flavin mononucleotide, designed as: OFF switch for flavin mononucleotide
[3] = designed as: ON switch for flavin mononucleotide, no ligand
[4] = ligand present: flavin mononucleotide, designed as: ON switch for flavin mononucleotide

Sequence	apparent Kd [1] [nM]	apparent Kd [2] [nM]	apparent Kd [3] [nM]	apparent Kd [4] [nM]
GUCAGCUCGUGAGGAUAUACAACACUGCUUCGGCAGUGUAUUAAGAUCACAUGAGGAUCACCCAUGUAGAAGGCACGUGCUGAU	12.5	276	–	–
ACCUCACAUGAGGAUCACCCAUGUUAGGAUAUAUAAUCGUCGGCCUAGGGCCGGAGAUAUAGAAGGAGCAUAAC	16.9	19.7	–	–
GGCACUGUAGGAUAUACAUGAACAAUUGGUAUCCUCAGUCCACAUGAGGAUCACCCAUGUAGAAGGAUAGAAAA	58.6	46.1	–	–
GUGUAGGUAGGAUAUACAUGAGGAUCACCCAUGUGAAUAAGAUAGAAUAAGAUAAAGUGUAGAAGGACUAGUGU	37	28.8	–	–
ACAUGAGGAUCACCCAUGUAUUACAUGGUUAUGUUUAUUAACAGAAGGCGAAAUUACCACUGAAUCGAGGAUAUGUAUUCUAUA	53.4	45.1	–	–
GCUGAUGCAGGAUAUAUAUGAAGCGUUCGAAUAGAAUGCGAACAUGAGGAUCACCCAUGUAGAAGGGCAUUGGC	14.6	20.1	–	–
GGAGCACAUGAAUACAUGAGGAUCACCCAUGUCAAAAGAUAUGAGGAUAUGGAUCGGAAAACGAUCUAGAAGGCAUAGUGCUCC	–	–	28.8	6.98
UAGAAGUCAGGAUAUGCAUGGCGGGACUUGCGUCGUGGCGUGCAGAAGGGACAUGAGGAUCACCCAUGUAAAGU	51.5	55.5	–	–
AUGUUGAGCAGUGUAUUAAGAUCACAUGAGGAUCACCCAUGUAGAAGGCACGAGCUGAUCGCUCGUGAGGAUAUACAUCACUGC	10.3	110	–	–
CAGCGUACCAGAGGAUAUGAUUGUGGGUAAAGAGCGCUUAGGUGGCUACAUGAGGAUCACCCAUGUCAGAAGGCUGGAGUUCAA	279	129	–	–
CCGGAAAGGAAGGAUAUGCUAGACGAGAGUCUAGCAGAAGGUCCUACAUGAGGAUCACCCAUGUGGCCUCCCGG	139	627	–	–
CCGGAUACGGGUAGCCUGACAUGAGGAUCACCCAUGUGAUCCUAGGAUAUGGAUCCUAAUUGGAUCCAGAAGGAGGUUGGCUAC	–	–	860	436
UGUGUGUGGGCAGGAUAUACAUGAAUAUAUAUGAUGUAGUAUGAUGUAACAUGAGGAUCACCCAUGUAGAAGGGCCGGUGUAUG	122	140	–	–
GCUAGUCAUGUCAGGAUAUGCAGUUCCUUGGAACUGCAGAAGGGACAUGAGGAUCACCCAUGUGCCUAGCUAGC	41.1	357	–	–
GAGUUGAAGUUAGGAUAUUGGAUAGGGACGGAAUAAGAAGGAGCAAGACAUGAGGAUCACCCAUGUGUAGAAGAAGAGAUCCUC	352	227	–	–
UUAUUAUAUGUAGGAUAUGCGUAUUAUUGUUAUGCAGAAGGACAUGAGGAUCACCCAUGUAUAUUAUUGUUGUAUAUUAUAUAU	23.5	43	–	–
GUGGUACAUGAGGAUCACCCAUGUUAGGAUAUCGCGUGAGGUUUUACUUCCGCACACGCGAGAAGGGACGUCUU	54.9	41.6	–	–
CCGGAAAUAGAGGAUAUAGUACUGGAUACAGUACUAGAAGGCUAUACAUGAGGAUCACCCAUGUGUCCUACCGG	16	32.4	–	–
UGGCUACAUGAGGAUCACCCAUGUCAGGAUAUGCCGUCGGCUUGCGUUCGUCGUUUGGGUAGAAGGGACUGCGG	83.1	91.5	–	–

Sequence	apparent Kd [1] [nM]	apparent Kd [2] [nM]	apparent Kd [3] [nM]	apparent Kd [4] [nM]
UUUCCUUGUGUGAGGAUAUACUUGUUUGUGUUUUUGUAGAAGGCACAUGAGGAUCACCCAUGUACUCUUUCCUG	35.1	54.3	–	–
CUUCGACAUGAGGAUCACCCAUGUCAGGAUAUUGUUUAUCUGGUUUUUUACAGAUAUGCAAGAAGGGAUGUGUU	28.5	23.1	–	–
GCGCAGUCAGGAUAUGCCGCUGGCGAUCACCGUGGGCAAAGGCAGAAGGGACAUGAGGAUCACCCAUGUGGCGC	72.1	32.9	–	–
GUAAACGAUCAGGAUAUAUCAAAUAAUAGCUUGAUAGAAGGGAUCACAUGAGGAUCACCCAUGUGAUCUUCUUU	13.6	14.8	–	–
GCAAAGCCUGACAUGAGGAUCACCCAUGUUAGAUUGUUAUGUCAGGAUAUUGUCUAGCAACUAGACAAGAAGGGAUGCUUUGCC	–	–	603	50.9
AAUGGCGUGAUAACGCUAAUUACAACAUGAGGAUCACCCAUGUAGGAUAUCCUACCGAAAUGGUAGGAGAAGGACAAGCAAUGA	30.4	23.5	–	–
AAAUACGUUUCGUAGCAGUGUCAUCGAGAAGGCCCUGACAUGAGGAUCACCCAUGUUGUUACAUGGGAGGAUAUCGAUGAUAAA	–	–	16.2	5.52
ACGUUUUAUGCAGGAUAUUGAAAUAUAUUUAAACAAGAAGGGCAAUACAUGAGGAUCACCCAUGUCAGCAUGGUAUUUAAGUUC	43.9	45.4	–	–
ACAAGAUCAGGAUAUACAUGAGGAUCACCCAUGUUUAUCAAAAAGGGACUUUCUUAAUGUAGAAGGGAUCUUGU	27.5	83.9	–	–
GUAGCAUAGACAGGAUAUCUAUACCCGAAAGGGACAUGAGGAUCACCCAUGUUGCGAAAGCGGUGGGAGAAGGGUCUAUGCUAC	–	–	25.4	6.04
GUUGGAUGAGGAUAUCGAGGUUAGUACAUGAGGAUCACCCAUGUUAUCCAGGUGUCGGUUCGAGAAGGCAUUGGAC	32.6	114	–	–
UGCGGUAGAGGAUAUACAUUGAAUUUGAUUCAUGUAAAACUACAUGAGGAUCACCCAUGUAGAAGGCUAUCGCU	17.4	36.1	–	–
AUAUAUAUAUCAGGAUAUGGACAGGCCUGUCCGUAUUGAGACAGUAACAUGAGGAUCACCCAUGUCCAGAAGGGAUAUAUAUAU	51.5	59.2	–	–
AUCUUGCGAGGAUAUACUUACUUUUUUUUAUUUGGUUGCGAACAUGAGGAUCACCCAUGUAGAAGGUGCAUAAC	26	24.1	–	–
GGUACUCAAAGAGUACUUGGUCGAACAUGAGGAUCACCCAUGUAGGAUAUGUAAAGCAAGAAGUAACAGAAGGACAUGUGCAGC	13.1	17.1	–	–
CUUUUACAUGAGGAUCACCCAUGUUCUGGCGGGUCAGGAUAUAGAUCGGAUGCGUUCUGUCUAGAAGGGACAUGUU	–	–	67.3	38.1
AGGUAACAUGAGGAUCACCCAUGUCAGGAUAUCAGUAAGAUGAGUAUAGAAUAGAGUAUGAGAAGGGACUAUAU	36.5	28.6	–	–
AAAGUACAUGAGGAUCACCCAUGUCCCAAUGAAUAAGGAUAUACGAAAAUAAAAUAAAAUGUAGAAGGUAUAAUAG	–	–	31.6	27.2
GCUGACGAUGUAGGAUAUCAGUAUAAUAAAUACUGAGAAGGACAUGAGGAUCACCCAUGUCUCCAACGUCAGCAGAGGAAACUC	15.9	16.8	–	–

Sequence	apparent Kd [1] [nM]	apparent Kd [2] [nM]	apparent Kd [3] [nM]	apparent Kd [4] [nM]
CAGACGUGAGGAUAUCUGAUGUCUAACUUCGGUUAGACAUCAGAGAAGGCACAUGAGGAUCACCCAUGUCUGAA	76.8	309	–	–
CCACGUCCCAUUAACAUGAGGAUCACCCAUGUCAAAAGACAUGAGGAUAUGCAUCCUAAUUGGAUGCAGAAGGCAUGGACGUGG	–	–	814	87.1
AUAGAAGACUAGAAGGAGGUUUAAUAAUAUUGUCGAGGUAUUGUUGAAUUUAGGAUAUGGGACAUGAGGAUCACCCAUGUUUUG	–	–	24	16.2
CCCUCACAUGAGGAUCACCCAUGUCAGGAUAUUCGAGGCGCAAAUACGCCAAAUGCAGGAAGAAGGGACGUGCC	15.5	22.4	–	–
GAAGCACAUGAGGAUCACCCAUGUGAGGAUAUCCGUCUGGUCCGGCCGGACCAGUACCGGAGAAGGCGCGUAAA	59.1	42	–	–
CUUUUGUGAGGAUAUUCGUAGUAGGGUCAUGGCAUUAUUAUGAAGAAGGCACAUGAGGAUCACCCAUGUACCUU	17.3	34.6	–	–
GUGUGUUGCGGGCAGGAUAUGUACUUGAGUACAUGAGGAUCACCCAUGUGCGGGUGUUUCACCCGACAGAAGGGCCUAUCGCGAC	–	–	977	309
ACAUGAGAUCUAGGAUAUAUUGUACCUACAUGUGACAUGAGGAUCACCCAUGUGGUAAGUAUGACAUAGAAGGAGAAGAUAUGU	–	–	71	54.3
AUGUUACAUGAGGAUCACCCAUGUGAGGAUAUGUGUACUGGUAAAAAAGUGUUUGGCCACAGAAGGCAUUUGGA	29.1	31.2	–	–
GACAUGAGGAUCACCCAUGUCCCUCCAGAAGGCUGGCGCGCGAAACCUAUAUCGGUUCCGGGCACAGAGGAUAUGGGCGGUUGG	–	–	199	27.2
UUUCCGCGAGGAUAUGCGGGUUGUGCUUUUCAUUUUUUAUAACAUGAGGAUCACCCAUGUAGAAGGUGCUUCUG	78.7	71.6	–	–
GCUGUCGUAUGAGGAUAUGGUCACCUUUGGUGACCAGAAGGCAUGUCAAUAGACAUGAGGAUCACCCAUGUAGUAAAGACAGCA	–	–	391	39.4
AGCUACGUUUCGUAGCAGCUAGGUGAGGAUAUUCAAAAUUUCACAUGAGGAUCACCCAUGUAUGUGAAGAAGGCGCCUAGAAAG	–	–	7.29	4.74
UGAGCGACCACAGGAUAUACUUAGGAAGACCGAGUAGAAGGGUGGAAGAGCGUGCAGUGACAUGAGGAUCACCCAUGUGGUUGU	–	–	156	70.1
GGGCAAUAGUAGAAGGGAUAUACGAAAGGUAUAUCAGGAUAUACAUGAGGAUCACCCAUGUUCUAACAGUGAUAGUCCUCCCUA	24.3	171	–	–
AUCAGCUCGUCAGGAUAUACGUCACUGCGUCAGCAGUGUGGUAAGAUCACAUGAGGAUCACCCAUGUAGAAGGGACGAGCUGAU	39.7	696	–	–
GCCAGGAUGUGAGGAUAUGCUGAGGAUAACUCAGCAGAAGGCACAUGAGGAUCACCCAUGUACACUUAUCAUAAAUACCCUGGC	11.9	16.3	–	–
CGGUGCUGAGGAUAUACAUGAGGAUCACCCAUGUGUGCCAGCUAGAAGACUGGCACUUGUAGAAGGCAGUACUG	11.4	20.5	–	–

Reference: the EternaBench riboswitch data
